ChEMBL document CHEMBL5543163, “Druglike, 18F-labeled PET Tracers Targeting Fibroblast Activation Protein” (J Med Chem, 2024)

Experiments:
[1] = Ratio of drug level in tumor to liver of female nude mouse harboring null mutation of CD1 antigen complex xenografted with human U-87 MG cells at 5 to 7.4 MBq, iv measured at 60 mins postinjection by gamma counter analysis; assay type: ADME, organism-based; details: in vivo, 1 h, dose 5-7.4 MBq
Summary of the method: (§1)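 Subcutaneous U-87MG xenografts (5×10^6 cells in DPBS, hind flank) were grown in female CD1 nude mice to about 200 mm3. After tail-vein radiotracer injection and a 60 min dynamic PET scan, tissues were harvested at 60 min p.i. and γ-counted (%ID/g). Tumor-to-tissue ratios are means ± SD of individual ratios, n=4 per tracer.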

[2] = Ratio of drug level in tumor to blood of female nude mouse harboring null mutation of CD1 antigen complex xenografted with human U-87 MG cells at 5 to 7.4 MBq, iv measured at 60 mins postinjection by gamma counter analysis; assay type: ADME, organism-based; details: tumour, 1 h, dose 5-7.4 MBq; summary of the method: as §1
[3] = Stability in PBS assessed as compound remaining at 185 kBq measured upto 60 mins by radio-HPLC analysis; assay type: physicochemical; details: read-out: Stability
Summary of the method: (§2)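 Radiotracer was incubated at 37 °C for up to 60 min in PBS (0.01 M, pH 7.4) or in mouse plasma. Samples were deproteinized with an equal volume of cold ACN and centrifuged. The supernatant was analyzed by radio-HPLC with 30 s fractions γ-counted to give the intact fraction. Triplicates.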

[4] = Drug uptake in liver of female nude mouse harboring null mutation of CD1 antigen complex at 5.1 to 7.4 MBq, iv measured after 15 to 60 mins by gamma counter analysis; assay type: ADME, organism-based; details: in vivo, dose lower 5.1 MBq, time lower 15 min, dose upper 7.4 MBq, time upper 60 min
Summary of the method: (§3)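 Female CD1 nude mice, 6–8 weeks old (20–25 g), received the radiotracer through the lateral tail vein. At 15, 30 and 60 min p.i. (n = 3 per time point) blood was drawn by cardiac puncture and the animals were euthanized. Organs were excised, weighed and γ-counted. Uptake is expressed as %ID/g.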

[5] = Drug uptake in tumor of female nude mouse harboring null mutation of CD1 antigen complex xenografted with human U-87 MG cells at 5 to 7.4 MBq, iv pretreated with (S)-N-(2-(2-cyano-4,4-difluoropyrrolidin-1-yl)-2-oxoethyl)quinoline-4-carboxamide for 30 mins followed by radioligand addition and measured measured after 60 mins by PET/CT analysis; assay type: ADME, organism-based, Neoplasm; details: in vivo, 1 h, dose 5-7.4 MBq
Summary of the method: (§4)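 U-87MG xenografts (5×10^6 cells, subcutaneous flank) were grown in female CD1 nude mice to about 200 mm3. Dynamic whole-body PET over 60 min p.i. was followed by CT. Images were reconstructed with OSEM 3D and expressed as %ID/mL to give time-activity curves. For blocking, the FAP inhibitor (5 mg/kg) was given via the tail vein 30 min before the tracer; n=4.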

[6] = Drug uptake in tumor of female nude mouse harboring null mutation of CD1 antigen complex xenografted with human U-87 MG cells at 5 to 7.4 MBq, iv measured after 60 mins by autoradiography; assay type: ADME, organism-based, Neoplasm; details: in vivo, 1 h, dose 5-7.4 MBq
Summary of the method: (§5)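 Right after imaging and γ-counting, tumors from HT29 or U-87MG xenografts were snap-frozen and embedded in OCT. Sections of 100 µm were exposed overnight to phosphor screens. Non-blocked tumors were compared with tumors from mice pre-injected with the FAP inhibitor.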

[7] = Drug uptake in skull of female nude mouse harboring null mutation of CD1 antigen complex xenografted with human U-87 MG cells at 5 to 7.4 MBq, iv measured after 60 mins by gamma counter analysis; assay type: ADME, organism-based; details: in vivo, 1 h, dose 5-7.4 MBq
[8] = Stability in female nude mouse harboring null mutation of CD1 antigen complex assessed as compound remaining at 5.1 to 7.4 MBq, iv measured at 60 mins by radio-HPLC analysis; assay type: ADME, organism-based; details: in vivo, dose 5.1-7.4 MBq, read-out: Stability
Summary of the method: (§6)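 Female CD1 nude mice received 5.1–7.4 MBq i.v. EDTA blood collected at 15, 30 and 60 min p.i. (n=3 per time point) was centrifuged to plasma, deproteinized with cold ACN and centrifuged. The supernatant was analyzed by radio-HPLC with 30 s fractions γ-counted to give the percent intact tracer.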

[9] = Drug uptake in intestine of female nude mouse harboring null mutation of CD1 antigen complex at 5.1 to 7.4 MBq, iv measured after 15 to 60 mins by gamma counter analysis; assay type: ADME, organism-based; details: in vivo, dose lower 5.1 MBq, time lower 15 min, dose upper 7.4 MBq, time upper 60 min; summary of the method: as §3
[10] = Drug uptake in tumor of female nude mouse harboring null mutation of CD1 antigen complex xenografted with human U-87 MG cells at 5 to 7.4 MBq, iv measured at 60 mins by PET/CT analysis; assay type: ADME, organism-based, Neoplasm; details: in vivo, 1 h, dose 5-7.4 MBq; summary of the method: as §4
[11] = Drug uptake in tumor of female nude mouse harboring null mutation of CD1 antigen complex xenografted with human U-87 MG cells with increased FAP positive tumor area at 5 to 7.4 MBq, iv measured after 60 mins by immunohistochemistry analysis; assay type: ADME, organism-based, Neoplasm; details: in vivo, 1 h, dose 5-7.4 MBq
[12] = Ratio of drug level in tumor to muscle of female nude mouse harboring null mutation of CD1 antigen complex xenografted with human U-87 MG cells at 5 to 7.4 MBq, iv measured at 60 mins postinjection by gamma counter analysis; assay type: ADME, organism-based; details: in vivo, 1 h, dose 5-7.4 MBq; summary of the method: as §1
[13] = Drug uptake in blood of female nude mouse harboring null mutation of CD1 antigen complex at 5.1 to 7.4 MBq, iv measured after 15 to 60 mins by gamma counter analysis; assay type: ADME, organism-based; details: in vivo, dose lower 5.1 MBq, time lower 15 min, dose upper 7.4 MBq, time upper 60 min; summary of the method: as §3
[14] = Drug uptake in large intestine of female nude mouse harboring null mutation of CD1 antigen complex assessed as increase in renal excretion at 5.1 to 7.4 MBq, iv measured at 60 mins by gamma counter analysis; assay type: ADME, organism-based; details: in vivo, 1 h, dose 5.1-7.4 MBq; summary of the method: as §3
[15] = Drug uptake in tumor of female nude mouse harboring null mutation of CD1 antigen complex xenografted with human HT-29 cells with decreased FAP positive tumor area at 5 to 7.4 MBq, iv measured after 60 mins by immunohistochemistry analysis; assay type: ADME, organism-based, Neoplasm; details: in vivo, 1 h, dose 5-7.4 MBq
[16] = Octanol/water partition coefficient, logD of compound at 74 kBq incubated for 2 mins by gamma counter method; assay type: physicochemical
Summary of the method: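 Octanol and PBS phases were mixed and vortexed for 2 min, then centrifuged at 3,000 rpm for 10 min. Aliquots of 0.5 mL from each phase were γ-counted and corrected for mass and density. LogD was taken as log10 of the octanol/PBS radioactivity ratio.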

[17] = Stability in CD1 mouse plasma assessed as compound remaining at 185 kBq measured upto 60 mins by radio-HPLC analysis; assay type: ADME, cell-free; details: read-out: Stability; summary of the method: as §2
[18] = Drug uptake in kidney of female nude mouse harboring null mutation of CD1 antigen complex assessed as increase in renal excretion at 5.1 to 7.4 MBq, iv measured after 15 to 60 mins by gamma counter analysis; assay type: ADME, organism-based; details: in vivo, dose lower 5.1 MBq, time lower 15 min, dose upper 7.4 MBq, time upper 60 min; summary of the method: as §3
[19] = Stability in PBS assessed as drug degradation at 185 kBq measured upto 60 mins by radio-HPLC analysis; assay type: physicochemical; details: buffer, 1 h; summary of the method: as §2
[20] = Drug uptake in urinary bladder of female nude mouse harboring null mutation of CD1 antigen complex assessed as increase in renal excretion at 5.1 to 7.4 MBq, iv measured after 15 to 60 mins by gamma counter analysis; assay type: ADME, organism-based; details: in vivo, dose lower 5.1 MBq, time lower 15 min, dose upper 7.4 MBq, time upper 60 min; summary of the method: as §3
[21] = Drug uptake in bone structures of female nude mouse harboring null mutation of CD1 antigen complex xenografted with human U-87 MG cells at 5 to 7.4 MBq, iv measured after 60 mins by gamma counter analysis; assay type: ADME, organism-based, Bone element; details: in vivo, 1 h, dose 5-7.4 MBq
[22] = Stability in CD1 mouse plasma assessed as drug degradation at 185 kBq measured upto 60 mins by radio-HPLC analysis; assay type: ADME, cell-free; details: 1 h; summary of the method: as §2
[23] = Drug uptake in tumor of female nude mouse harboring null mutation of CD1 antigen complex xenografted with FAP-negative human HT-29 cells at 5 to 7.4 MBq, iv measured after 60 mins by autoradiography; assay type: ADME, organism-based, Neoplasm; details: in vivo, 1 h, dose 5-7.4 MBq; summary of the method: as §5
[24] = Drug uptake in tibia of female nude mouse harboring null mutation of CD1 antigen complex xenografted with human U-87 MG cells at 5 to 7.4 MBq, iv measured after 60 mins by gamma counter analysis; assay type: ADME, organism-based; details: in vivo, 1 h, dose 5-7.4 MBq
[25] = Ratio of drug level in tumor to small intestine of female nude mouse harboring null mutation of CD1 antigen complex xenografted with human U-87 MG cells at 5 to 7.4 MBq, iv measured at 60 mins postinjection by gamma counter analysis; assay type: ADME, organism-based; details: in vivo, 1 h, dose 5-7.4 MBq; summary of the method: as §1
[26] = Drug uptake in tumor of female nude mouse harboring null mutation of CD1 antigen complex xenografted with FAP-negative human HT-29 cells at 5 to 7.4 MBq, iv measured at 60 mins by PET/CT analysis; assay type: ADME, organism-based, Neoplasm; details: in vivo, 1 h, dose 5-7.4 MBq
Summary of the method: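 HT29 xenografts (10×10^6 cells, subcutaneous hind flank) were grown in female CD1 nude mice to about 200 mm3. After tail-vein injection of the tracer, dynamic PET over 60 min was followed by CT. Images were reconstructed with OSEM 3D and tumor uptake was expressed as %ID/mL from time-activity curves, n=4.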

[27] = Stability in female nude mouse harboring null mutation of CD1 antigen complex assessed as drug degradation at 5.1 to 7.4 MBq, iv measured at 60 mins by radio-HPLC analysis; assay type: ADME, organism-based; details: 1 h, dose 5.1-7.4 MBq; summary of the method: as §6

[2H]C([2H])([18F])[N+](C)(C)CCCOc1ccc2nccc(C(=O)NCC(=O)N3CC(F)(F)C[C@H]3C#N)c2c1
Ratio [1]: 4.77
Ratio [2]: 6.35
remaining at 1 h, 185 kBq [3]: > 70%
Drug uptake [4]: Active
Drug uptake [5]: Not Active
Drug uptake [6]: Active
Drug uptake [7]: Active
remaining at 1 h [8]: 56.5%
Drug uptake [9]: Active
Drug uptake [10]: 10.16 %ID/ml
Drug uptake [11]: Active
Ratio [12]: 6.54
Drug uptake [13]: 0.24 % ID/g
Drug uptake [14]: 0.38 % ID/g
Drug uptake [15]: Not Active
logD at 2 min [16]: -1.77
remaining at 1 h, 185 kBq [17]: > 70%
Drug uptake [18]: Active
Stability [19]: Stable
Drug uptake [20]: Active
Drug uptake [21]: Active
Stability [22]: Stable
Drug uptake [23]: Active
Drug uptake [24]: 4.33 % ID/g
Ratio [25]: 2.43

COC(C[18F])COc1ccc2nccc(C(=O)NCC(=O)N3CC(F)(F)C[C@H]3C#N)c2c1 (stereo partly drawn)
Ratio [1]: 1.64
Ratio [2]: 5.01
remaining at 1 h, 185 kBq [3]: > 70%
Drug uptake [4]: Active
Drug uptake [5]: Not Active
Drug uptake [6]: Active
Drug uptake [7]: Active
Drug uptake [9]: Active
Drug uptake [10]: < 3 %ID/ml
Drug uptake [11]: Active
Ratio [12]: 6.48
Drug uptake [15]: Not Active
logD at 2 min [16]: 0.77
remaining at 1 h, 185 kBq [17]: > 70%
Drug uptake [18]: Active
Stability [19]: Stable
Drug uptake [20]: Active
Drug uptake [21]: Active
Stability [22]: Stable
Drug uptake [23]: Active
Drug uptake [26]: 1.86 %ID/ml
Stability [27]: Unstable
Ratio [25]: 0.22
